In ChEMBL document CHEMBL4354843, “Structure-Based Design of a Potent and Selective Covalent Inhibitor for SRC Kinase That Targets a P-Loop Cysteine” (J Med Chem, 2020):
Calls of active or inactive are those of the source. The rule behind the calls is not given here.

What was measured:
[1] = target: Serine/threonine-protein kinase Sgk3 (Homo sapiens) (UniProt Q96BR1); assay: Binding affinity to wild-type human partial length SGK3 (M119 to L496 residues) expressed in mammalian expression system assessed as residual binding level at 1 uM by Kinomescan method relative to control
Chain of Serine/threonine-protein kinase Sgk3 (Homo sapiens) (Q96BR1 whole entry, the tested form may be a part): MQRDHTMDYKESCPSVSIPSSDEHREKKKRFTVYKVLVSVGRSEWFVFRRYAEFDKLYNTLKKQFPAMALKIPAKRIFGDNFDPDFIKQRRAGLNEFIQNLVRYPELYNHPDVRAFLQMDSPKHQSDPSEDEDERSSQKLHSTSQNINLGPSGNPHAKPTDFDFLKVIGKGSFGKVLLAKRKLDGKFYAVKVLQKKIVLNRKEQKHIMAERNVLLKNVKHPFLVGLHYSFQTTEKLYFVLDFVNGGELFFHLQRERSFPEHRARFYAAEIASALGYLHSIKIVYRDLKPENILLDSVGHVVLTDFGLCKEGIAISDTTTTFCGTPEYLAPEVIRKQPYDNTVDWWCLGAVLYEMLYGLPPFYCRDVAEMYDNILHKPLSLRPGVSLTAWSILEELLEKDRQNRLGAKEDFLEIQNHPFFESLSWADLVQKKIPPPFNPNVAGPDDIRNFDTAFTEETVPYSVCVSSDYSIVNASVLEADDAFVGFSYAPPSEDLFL
Method in brief: (§1)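 Active site-directed competition binding panel (KinomeScan, 468 kinases). Test compound at 1 μM. Read-out is kinase binding remaining versus DMSO control, expressed as percent of control. Scores above 35% are treated as weak binding.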

[2] = target: TGF-beta receptor type-2 (Homo sapiens) (UniProt P37173); assay: Binding affinity to wild-type human partial length TGFBR2 (I218 to K567 residues) expressed in bacterial expression system assessed as residual binding level at 1 uM by Kinomescan method relative to control
[3] = target: Mitogen-activated protein kinase 12 (Homo sapiens) (UniProt P53778); assay: Binding affinity to wild-type human full length p38-gamma (M1 to L367 residues) expressed in mammalian expression system assessed as residual binding level at 1 uM by Kinomescan method relative to control
Method in brief: (§2)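 KinomeScan, an active site-directed competition binding panel of 468 kinases. The test compound was at 1 μM. The readout is remaining kinase binding as a percentage of the DMSO control. Scores above 35% were treated as weak binding and not listed.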

[4] = target: Dual specificity mitogen-activated protein kinase kinase; MEK1/2 (Homo sapiens) (UniProt P36507+Q02750); assay: Inhibition of MEK1/2 in human NCI-H1975 cells assessed as blocking of MEK1/2 pulldown at 1 uM in presence of TL13-68 incubated for 2 hrs by Western blot analysis; type: cell-based
Method in brief: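 H1975 or HCC827 cells treated with 1 μM compound or DMSO for 2 h, rinsed twice in cold PBS, and lysed in M-PER with protease/phosphatase inhibitors. Lysate rocked overnight at 4 °C with 1 μM TL13-68, then streptavidin pulldown with five cold washes. Bound kinases detected by Western blot. Two independent experiments.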

[5] = system: Receptor-type tyrosine-protein kinase FLT3 (Homo sapiens), P36888 [N841I]; assay: Binding affinity to human partial length FLT3 N841I mutant (V592 to Y969 residues) expressed in bacterial expression system assessed as residual binding level at 1 uM by Kinomescan method relative to control
Method in brief: (§3)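 KinomeScan active site-directed competition binding panel (468 kinases), compound tested at 1 μM. Result expressed as remaining kinase signal versus DMSO control (percent of control).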

[6] = target: Megakaryocyte-associated tyrosine-protein kinase (Homo sapiens) (UniProt P42679); assay: Binding affinity to wild-type human full length CTK (M43 to P508 residues) expressed in mammalian expression system assessed as residual binding level at 1 uM by Kinomescan method relative to control
Chain of Megakaryocyte-associated tyrosine-protein kinase (Homo sapiens) (P42679 whole entry, the tested form may be a part): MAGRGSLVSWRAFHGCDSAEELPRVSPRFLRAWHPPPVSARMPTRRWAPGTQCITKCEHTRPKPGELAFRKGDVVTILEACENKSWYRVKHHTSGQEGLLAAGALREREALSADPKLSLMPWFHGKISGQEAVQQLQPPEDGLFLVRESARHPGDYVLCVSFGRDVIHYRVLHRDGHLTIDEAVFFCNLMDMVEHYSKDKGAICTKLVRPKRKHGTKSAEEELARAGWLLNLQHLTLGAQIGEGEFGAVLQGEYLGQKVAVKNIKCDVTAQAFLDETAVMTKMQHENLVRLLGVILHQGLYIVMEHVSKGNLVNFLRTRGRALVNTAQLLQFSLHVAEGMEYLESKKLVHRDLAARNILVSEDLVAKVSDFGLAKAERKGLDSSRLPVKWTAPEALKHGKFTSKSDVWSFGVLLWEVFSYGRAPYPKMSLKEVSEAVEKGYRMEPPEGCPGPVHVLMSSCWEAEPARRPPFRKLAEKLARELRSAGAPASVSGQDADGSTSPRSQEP
Method in brief: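 Active-site-directed KinomeScan competition binding panel covering 468 kinases, compound tested at 1 μM. Each readout is the kinase signal remaining with compound, expressed as a percentage of the DMSO control. […]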

[7] = target: Mitogen-activated protein kinase kinase kinase 2 (Homo sapiens) (UniProt Q9Y2U5); assay: Binding affinity to wild-type human partial length MAP3K2 (S315 to H619 residues) expressed in mammalian expression system assessed as residual binding level at 1 uM by Kinomescan method relative to control
Method in brief: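 Active-site-directed competition binding panel of 468 kinases (KinomeScan), compound at 1 μM. The read-out is kinase remaining bound, given as a percentage of the DMSO control. […]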

[8] = target: Insulin receptor (Homo sapiens) (UniProt P06213); assay: Binding affinity to wild-type human partial length INSR (P997 to E1318 residues) expressed in mammalian expression system assessed as residual binding level at 1 uM by Kinomescan method relative to control
Chain of Insulin receptor (Homo sapiens) (P06213 28-758 limits assumed): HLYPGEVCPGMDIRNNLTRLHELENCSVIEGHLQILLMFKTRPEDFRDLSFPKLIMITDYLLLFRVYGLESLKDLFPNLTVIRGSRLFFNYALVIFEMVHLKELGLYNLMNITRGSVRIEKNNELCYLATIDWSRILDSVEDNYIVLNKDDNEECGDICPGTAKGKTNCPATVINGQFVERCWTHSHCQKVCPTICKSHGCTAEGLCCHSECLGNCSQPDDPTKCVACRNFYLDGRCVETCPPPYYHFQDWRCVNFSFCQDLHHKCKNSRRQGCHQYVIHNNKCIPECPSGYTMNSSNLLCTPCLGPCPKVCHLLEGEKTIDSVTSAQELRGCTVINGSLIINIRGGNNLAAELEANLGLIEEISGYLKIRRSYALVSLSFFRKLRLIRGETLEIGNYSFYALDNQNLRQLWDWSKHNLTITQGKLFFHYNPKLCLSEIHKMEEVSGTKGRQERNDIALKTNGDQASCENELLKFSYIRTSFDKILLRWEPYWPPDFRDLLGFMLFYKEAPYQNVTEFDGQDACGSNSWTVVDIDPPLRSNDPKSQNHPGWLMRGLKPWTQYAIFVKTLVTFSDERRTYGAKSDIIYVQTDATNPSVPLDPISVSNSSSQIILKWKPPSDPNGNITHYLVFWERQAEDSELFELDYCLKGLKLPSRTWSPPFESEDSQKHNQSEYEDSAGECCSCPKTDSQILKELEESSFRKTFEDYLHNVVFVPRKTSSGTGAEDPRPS
Chain of Insulin receptor (Homo sapiens) (P06213 763-1382 limits assumed): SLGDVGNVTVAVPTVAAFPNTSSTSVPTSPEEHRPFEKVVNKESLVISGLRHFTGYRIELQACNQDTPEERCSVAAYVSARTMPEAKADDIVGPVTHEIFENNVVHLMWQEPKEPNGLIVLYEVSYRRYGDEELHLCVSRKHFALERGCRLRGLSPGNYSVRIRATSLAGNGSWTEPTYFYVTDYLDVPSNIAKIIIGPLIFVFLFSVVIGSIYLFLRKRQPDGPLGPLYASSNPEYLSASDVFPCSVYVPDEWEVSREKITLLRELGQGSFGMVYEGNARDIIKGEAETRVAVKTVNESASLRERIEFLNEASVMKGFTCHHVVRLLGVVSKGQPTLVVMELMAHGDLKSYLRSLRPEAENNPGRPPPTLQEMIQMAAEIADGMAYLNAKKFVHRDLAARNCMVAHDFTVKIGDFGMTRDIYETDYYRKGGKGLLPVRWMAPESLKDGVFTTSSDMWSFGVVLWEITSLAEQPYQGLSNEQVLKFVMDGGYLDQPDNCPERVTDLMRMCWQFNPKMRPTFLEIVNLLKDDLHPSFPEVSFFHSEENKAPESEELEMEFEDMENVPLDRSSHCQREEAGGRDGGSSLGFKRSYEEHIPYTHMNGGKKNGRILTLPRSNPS

[9] = target: cAMP-dependent protein kinase catalytic subunit alpha (Homo sapiens) (UniProt P17612); assay: Binding affinity to wild-type human partial length PKAC-alpha (G10 to F351 residues) expressed in bacterial expression system assessed as residual binding level at 1 uM by Kinomescan method relative to control
[10] = target: SRSF protein kinase 2 (Homo sapiens) (UniProt P78362); assay: Binding affinity to wild-type human full length SRPK2 (M1 to S686 residues) expressed in bacterial expression system assessed as residual binding level at 1 uM by Kinomescan method relative to control
[11] = target: Ribosomal protein S6 kinase alpha-5 (Homo sapiens) (UniProt O75582); assay: Binding affinity to wild-type human partial length C-terminal RPS6KA5 kinase domain 2 (V390 to T718 residues) expressed in bacterial expression system assessed as residual binding level at 1 uM by Kinomescan method relative to control
[12] = target: Tyrosine-protein kinase BTK (Homo sapiens) (UniProt Q06187); assay: Binding affinity to wild-type human full length BTK (M1 to S659 residues) expressed in mammalian expression system assessed as residual binding level at 1 uM by Kinomescan method relative to control; method in brief: as §2
Chain of Tyrosine-protein kinase BTK (Homo sapiens) (Q06187 whole entry, the tested form may be a part): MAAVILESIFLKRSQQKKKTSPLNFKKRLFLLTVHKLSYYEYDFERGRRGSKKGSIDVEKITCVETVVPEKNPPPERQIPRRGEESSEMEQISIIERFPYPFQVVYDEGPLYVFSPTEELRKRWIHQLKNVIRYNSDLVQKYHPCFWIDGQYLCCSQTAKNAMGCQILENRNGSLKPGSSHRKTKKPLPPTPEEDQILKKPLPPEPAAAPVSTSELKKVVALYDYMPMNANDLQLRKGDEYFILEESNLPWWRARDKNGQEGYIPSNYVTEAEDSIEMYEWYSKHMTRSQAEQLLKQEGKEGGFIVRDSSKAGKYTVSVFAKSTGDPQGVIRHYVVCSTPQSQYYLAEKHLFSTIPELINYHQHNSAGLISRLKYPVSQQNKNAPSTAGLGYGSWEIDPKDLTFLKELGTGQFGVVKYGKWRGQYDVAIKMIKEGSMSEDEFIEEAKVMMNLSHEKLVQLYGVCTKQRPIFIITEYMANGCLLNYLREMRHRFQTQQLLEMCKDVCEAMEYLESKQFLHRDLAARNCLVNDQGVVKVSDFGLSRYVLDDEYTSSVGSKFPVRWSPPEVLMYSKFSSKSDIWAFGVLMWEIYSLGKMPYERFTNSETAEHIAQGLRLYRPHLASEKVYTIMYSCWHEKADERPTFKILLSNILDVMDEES

[13] = target: Serine/threonine-protein kinase OSR1 (Homo sapiens) (UniProt O95747); assay: Binding affinity to wild-type human full length OSR1 (M1 to S527 residues) expressed in mammalian expression system assessed as residual binding level at 1 uM by Kinomescan method relative to control
Chain of Serine/threonine-protein kinase OSR1 (Homo sapiens) (O95747 2-527 limits assumed): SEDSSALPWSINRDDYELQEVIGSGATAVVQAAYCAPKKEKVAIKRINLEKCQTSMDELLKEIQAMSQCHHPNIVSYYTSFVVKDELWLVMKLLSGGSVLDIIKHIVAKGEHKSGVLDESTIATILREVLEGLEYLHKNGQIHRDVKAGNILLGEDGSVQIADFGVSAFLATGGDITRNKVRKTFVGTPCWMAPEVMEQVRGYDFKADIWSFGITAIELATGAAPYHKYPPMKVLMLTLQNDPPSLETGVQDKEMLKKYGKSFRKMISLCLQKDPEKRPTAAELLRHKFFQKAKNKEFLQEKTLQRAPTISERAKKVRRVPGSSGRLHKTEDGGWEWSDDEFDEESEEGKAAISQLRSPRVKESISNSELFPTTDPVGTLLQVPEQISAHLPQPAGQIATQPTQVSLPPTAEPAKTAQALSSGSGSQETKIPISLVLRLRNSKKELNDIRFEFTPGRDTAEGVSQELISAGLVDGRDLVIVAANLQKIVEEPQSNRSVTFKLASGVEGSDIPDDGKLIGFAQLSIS
Method in brief: (§4)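 Active-site-directed competition binding panel (KinomeScan) covering 468 kinases. Test agent was screened at 1 μM. The read-out is the remaining kinase signal expressed relative to a DMSO control. Scores above 35%, taken as weak binding, were not reported.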

[14] = target: Cyclin-dependent kinase 16 (Homo sapiens) (UniProt Q00536); assay: Binding affinity to wild-type human partial length PCTK1 (G160 to A474 residues) expressed in mammalian expression system assessed as residual binding level at 1 uM by Kinomescan method relative to control
Chain of Cyclin-dependent kinase 16 (Homo sapiens) (Q00536 whole entry, the tested form may be a part): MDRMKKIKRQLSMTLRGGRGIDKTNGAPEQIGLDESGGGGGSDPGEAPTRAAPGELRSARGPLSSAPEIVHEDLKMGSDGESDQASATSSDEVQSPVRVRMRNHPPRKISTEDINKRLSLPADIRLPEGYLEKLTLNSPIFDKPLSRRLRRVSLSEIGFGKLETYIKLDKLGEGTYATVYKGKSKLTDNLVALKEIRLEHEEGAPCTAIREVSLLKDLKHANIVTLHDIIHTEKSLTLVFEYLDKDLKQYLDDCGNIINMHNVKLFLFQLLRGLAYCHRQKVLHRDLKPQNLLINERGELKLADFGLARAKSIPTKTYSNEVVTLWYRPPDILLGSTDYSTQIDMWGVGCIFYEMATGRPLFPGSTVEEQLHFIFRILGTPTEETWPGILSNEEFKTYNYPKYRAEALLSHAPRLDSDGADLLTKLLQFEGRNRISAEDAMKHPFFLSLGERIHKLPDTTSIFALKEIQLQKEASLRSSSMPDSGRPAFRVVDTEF

[15] = target: Serine/threonine-protein kinase TAO3 (Homo sapiens) (UniProt Q9H2K8); assay: Binding affinity to wild-type human partial length TAOK3 (M1 to T316 residues) expressed in mammalian expression system assessed as residual binding level at 1 uM by Kinomescan method relative to control
Chain of Serine/threonine-protein kinase TAO3 (Homo sapiens) (Q9H2K8 whole entry, the tested form may be a part): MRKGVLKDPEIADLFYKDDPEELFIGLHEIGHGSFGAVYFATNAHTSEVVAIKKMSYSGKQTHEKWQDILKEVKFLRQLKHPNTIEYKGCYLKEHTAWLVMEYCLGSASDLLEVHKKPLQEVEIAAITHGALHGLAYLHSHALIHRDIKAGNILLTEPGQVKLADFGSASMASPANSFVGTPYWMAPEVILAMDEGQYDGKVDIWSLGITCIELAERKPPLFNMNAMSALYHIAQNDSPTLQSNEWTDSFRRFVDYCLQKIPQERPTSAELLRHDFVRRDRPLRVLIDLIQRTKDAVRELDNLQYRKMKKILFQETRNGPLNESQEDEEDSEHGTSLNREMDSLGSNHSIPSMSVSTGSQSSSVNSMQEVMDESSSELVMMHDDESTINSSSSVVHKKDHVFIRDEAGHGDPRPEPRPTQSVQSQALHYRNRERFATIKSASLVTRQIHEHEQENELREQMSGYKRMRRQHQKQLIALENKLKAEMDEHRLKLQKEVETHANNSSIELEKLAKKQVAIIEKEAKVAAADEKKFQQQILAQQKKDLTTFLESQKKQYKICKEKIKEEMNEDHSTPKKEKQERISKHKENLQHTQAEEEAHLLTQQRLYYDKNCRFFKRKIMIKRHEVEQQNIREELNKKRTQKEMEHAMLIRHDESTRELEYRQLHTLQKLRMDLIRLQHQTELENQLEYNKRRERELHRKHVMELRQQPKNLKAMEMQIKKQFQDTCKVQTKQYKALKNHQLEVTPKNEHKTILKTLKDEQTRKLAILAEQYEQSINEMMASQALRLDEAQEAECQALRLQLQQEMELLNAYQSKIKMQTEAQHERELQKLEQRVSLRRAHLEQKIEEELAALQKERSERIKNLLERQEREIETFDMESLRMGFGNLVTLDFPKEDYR

[16] = target: Phosphatidylinositol 5-phosphate 4-kinase type-2 beta (Homo sapiens) (UniProt P78356); assay: Binding affinity to wild-type human full length PIP5K2B (M1 to T416 residues) expressed in bacterial expression system assessed as residual binding level at 1 uM by Kinomescan method relative to control; method in brief: as §2
[17] = system: Epidermal growth factor receptor (Homo sapiens), P00533 [UNDEFINED MUTATION]; assay: Binding affinity to human partial length EGFR L747-E749del/A750P mutant expressed in bacterial expression system assessed as residual binding level at 1 uM by Kinomescan method relative to control; method in brief: as §3
[18] = target: Macrophage colony-stimulating factor 1 receptor (Homo sapiens) (UniProt P07333); assay: Binding affinity to wild-type human partial length autoinhibited CSF1R (Y538 to S939 residues) expressed in mammalian expression system assessed as residual binding level at 1 uM by Kinomescan method relative to control; method in brief: as §1
[19] = target: cAMP-dependent protein kinase catalytic subunit beta (Homo sapiens) (UniProt P22694); assay: Binding affinity to wild-type human full length PKAC-beta (M1 to F351 residues) expressed in bacterial expression system assessed as residual binding level at 1 uM by Kinomescan method relative to control; method in brief: as §4

C=CC(=O)Nc1ccccc1Nc1nc(Nc2ccc(N3CCN(C)CC3)cc2)ncc1C(=O)Nc1c(C)cccc1Cl
Activity [1]: 86% | Activity [2]: 100% | Activity [3]: 97% | inhibition [4]: inactive | Activity [5]: 100% | Activity [6]: 100% | Activity [7]: 94% | Activity [8]: 100% | Activity [9]: 100% | Activity [10]: 100% | Activity [11]: 100% | Activity [12]: 0.1% | Activity [13]: 100% | Activity [14]: 100% | Activity [15]: 100% | Activity [16]: 99% | Activity [17]: 66% | Activity [18]: 79% | Activity [19]: 100%
